Test results published in ChEMBL document CHEMBL5230171, “Expanding the structure-activity relationships of alkynyl diphenylurea scaffold as promising antibacterial agents” (RSC Med Chem, 2023).
Active and inactive are the calls of the source.

How the values were obtained:
Staphylococcus aureus [1] = assay: Induction of drug resistance in methicillin resistant Staphylococcus aureus NRS384 USA300 assessed as fold change in MIC measured from passage 5 to 14 by broth microdilution method; assay type: functional
Outline: (§1)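 Multi-step resistance in MRSA USA300 over 14 consecutive passages, with rifampicin as the control antibiotic. The MIC was determined by broth microdilution at each passage. Resistance was defined as a greater than four-fold rise over the initial MIC.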

Staphylococcus aureus [2] = assay: Induction of drug resistance in methicillin resistant Staphylococcus aureus NRS384 USA300 assessed as fold change in MIC measured after 4 passages by broth microdilution method; assay type: functional; outline: as §1
Staphylococcus aureus [3] = assay: Antibacterial activity against methicillin resistant Staphylococcus aureus NRS384 USA300 infected in Balb/c mouse model of skin infection assessed as healing administered topically twice daily for three consecutive days from day 4 to 6 and measured 24 hrs post last dose; assay type: functional, organism-based; conditions: route top, time 4.0 day
Outline: (§2)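 Mice were anesthetized with 2,2,2-tribromoethanol and injected subcutaneously with 100 μL containing 2 × 10^9 CFU MRSA USA300 in 0.5% HPMC in saline. Topical treatment used a petroleum jelly vehicle, with a fusidic acid positive control. Lesions were photographed 24 h after the last dose. A ~1.5 cm2 skin patch (homogenized in 1 mL saline) and the spleen (in 0.5 mL) were serially diluted and plated on MSA at 37 °C overnight for CFU.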

Staphylococcus aureus [4] = assay: (§3) Antibacterial activity against methicillin resistant Staphylococcus aureus NRS384 USA300 infected in Balb/c mouse model of skin infection assessed as reduction in inflammation administered topically twice daily for three consecutive days from day 4 to 6 and measured 24 hrs post last dose; assay type: functional, organism-based; conditions: route top, time 4.0 day; outline: as §2
Staphylococcus aureus [5] = assay: as §3, with “bacterial burden in skin lesions” for “inflammation”; assay type: functional; conditions: route top; time 4 day; outline: as §2
Staphylococcus aureus [6] = assay: Antibacterial activity against methicillin resistant Staphylococcus aureus 123 assessed as inhibition of bacterial growth at 0.5 ug/ml incubated for 18 to 20 hrs by CLSI protocol based broth microdilution method; assay type: functional, organism-based; conditions: dose 0.5 µg/ml, time 18-20 hrs
Staphylococcus aureus [7] = assay: Antibacterial activity against methicillin resistant Staphylococcus aureus 384 assessed as inhibition of bacterial growth at 0.5 ug/ml incubated for 18 to 20 hrs by CLSI protocol based broth microdilution method; assay type: functional, organism-based; conditions: dose 0.5 µg/ml, time 18-20 hrs
Staphylococcus aureus [8] = assay: Antibacterial activity against methicillin resistant Staphylococcus aureus 119 assessed as inhibition of bacterial growth at 0.5 ug/ml incubated for 18 to 20 hrs by CLSI protocol based broth microdilution method; assay type: functional, organism-based; conditions: dose 0.5 µg/ml, time 18-20 hrs
Staphylococcus aureus [9] = assay: Antibacterial activity against methicillin resistant Staphylococcus aureus 385 assessed as inhibition of bacterial growth at 0.5 ug/ml incubated for 18 to 20 hrs by CLSI protocol based broth microdilution method; assay type: functional, organism-based; conditions: dose 0.5 µg/ml, time 18-20 hrs
Staphylococcus aureus [10] = assay: Antibacterial activity against methicillin resistant Staphylococcus aureus 386 assessed as inhibition of bacterial growth at 0.5 ug/ml incubated for 18 to 20 hrs by CLSI protocol based broth microdilution method; assay type: functional, organism-based; conditions: dose 0.5 µg/ml, time 18-20 hrs
Staphylococcus aureus [11] = assay: Antibacterial activity against vancomycin resistant Staphylococcus aureus 10 assessed as inhibition of bacterial growth at 0.5 ug/ml incubated for 18 to 20 hrs by CLSI protocol based broth microdilution method; assay type: functional, organism-based; conditions: dose 0.5 µg/ml, time 18-20 hrs
Staphylococcus aureus [12] = assay: Antibacterial activity against vancomycin resistant Staphylococcus aureus 12 assessed as inhibition of bacterial growth at 0.5 ug/ml incubated for 18 to 20 hrs by CLSI protocol based broth microdilution method; assay type: functional, organism-based; conditions: dose 0.5 µg/ml, time 18-20 hrs
Staphylococcus aureus [13] = assay: Antibacterial activity against vancomycin resistant Staphylococcus aureus 9 assessed as inhibition of bacterial growth at 0.5 ug/ml incubated for 18 to 20 hrs by CLSI protocol based broth microdilution method; assay type: functional, organism-based; conditions: dose 0.5 µg/ml, time 18-20 hrs
Staphylococcus aureus [14] = assay: Antibacterial activity against methicillin sensitive Staphylococcus aureus 107 assessed as inhibition of bacterial growth at 0.5 ug/ml incubated for 18 to 20 hrs by CLSI protocol based broth microdilution method; assay type: functional, organism-based; conditions: dose 0.5 µg/ml, time 18-20 hrs
Outline: (§4)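 Staphylococcal and E. coli strains were diluted from a 0.5 McFarland suspension in cation-adjusted Mueller Hinton broth to ~5 × 10^5 CFU mL−1. They were incubated with serial dilutions of test agent in broth microdilution, and the MIC was recorded.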

Staphylococcus aureus [15] = assay: Antibacterial activity against methicillin sensitive Staphylococcus aureus 6538 assessed as inhibition of bacterial growth at 0.5 ug/ml incubated for 18 to 20 hrs by CLSI protocol based broth microdilution method; assay type: functional, organism-based; conditions: dose 0.5 µg/ml, time 18-20 hrs; outline: as §4
Vero = assay: Cytotoxicity against African green monkey Vero cells assessed as reduction in cell viability at 64 ug/ml incubated for 24 hrs by MTS assay; assay type: toxicity, cell-based; conditions: chlorocebus sabaeus, dose 64 µg/ml
Outline: (§5)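 Vero or HaCaT cells were exposed to 32, 64 and 128 μg mL−1 compound in triplicate for 24 h at 37 °C, 5% CO2, with a DMSO control. MTS was then added for 4 h and OD490 read. Analysis used two-way ANOVA with Dunnett's post hoc test (p < 0.05).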

[16] = Cytotoxicity against human HaCaT cells assessed as tolerance by measuring cell viability upto 128 ug/ml incubated for 24 hrs by MTS assay relative to control; assay type: toxicity, cell-based; conditions: up to 128 µg/mL, read-out: Activity; outline: as §5
Staphylococcus aureus [17] = assay: Antibacterial activity against methicillin resistant Staphylococcus aureus NRS384 USA300 assessed as inhibition of bacterial growth incubated for 18 to 20 hrs by CLSI protocol based broth microdilution method; assay type: functional; conditions: time 18-20 hrs
Outline: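 Broth microdilution against staphylococcal clinical isolates. Each strain was prepared as a 0.5 McFarland suspension and diluted in cation-adjusted Mueller Hinton broth to ~5 × 10^5 CFU mL−1. Serial dilutions of test agents in DMSO stock were incubated with the bacteria, and the MIC was recorded.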

Clostridioides difficile = assay: Antibacterial activity against Clostridioides difficile ATCC BAA 1870 assessed as inhibition of bacterial growth incubated for 18 to 20 hrs by CLSI protocol based broth microdilution method; assay type: functional; conditions: time 18-20 hrs
Outline: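 C. difficile was diluted from a 0.5 McFarland suspension in BHI supplemented with hemin and vitamin K. It was incubated with serial dilutions of test agent in broth microdilution, and the MIC was recorded.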

Escherichia coli = assay: Antibacterial activity against Escherichia coli JW55031 assessed as inhibition of bacterial growth incubated for 18 to 20 hrs by CLSI protocol based broth microdilution method; assay type: functional; conditions: time 18-20 hrs; outline: as §4
[18] = Cytotoxicity against African green monkey Vero cells assessed as tolerance by measuring cell viability upto 128 ug/ml incubated for 24 hrs by MTS assay relative to control; assay type: toxicity, cell-based; conditions: chlorocebus sabaeus, up to 128 µg/mL, read-out: Activity; outline: as §5
[19] = Cytotoxicity against human HaCaT cells assessed as tolerance by measuring cell viability at 64 ug/ml incubated for 24 hrs by MTS assay relative to control; assay type: toxicity, cell-based; conditions: at 64 µg/mL, read-out: Activity; outline: as §5

SMILES | Activity (Staphylococcus aureus [6]) | Activity (Staphylococcus aureus [7]) | Activity (Staphylococcus aureus [8]) | Activity (Staphylococcus aureus [9]) | Activity (Staphylococcus aureus [10]) | Activity (Staphylococcus aureus [11]) | Activity (Staphylococcus aureus [12]) | Activity (Staphylococcus aureus [13]) | Activity (Staphylococcus aureus [14]) | Activity (Staphylococcus aureus [15]) | further results
CO[C@H]1/C=C/O[C@@]2(C)Oc3c(C)c(O)c4c(O)c(c(/C=N/N5CCN(C)CC5)c(O)c4c3C2=O)NC(=O)/C(C)=C\C=C\[C@H](C)[C@H](O)[C@@H](C)[C@@H](O)[C@@H](C)[C@H](OC(C)=O)[C@@H]1C [RIFAMPIN] | – | – | – | – | – | – | – | – | – | – | fold change (FC) (Staphylococcus aureus [1]): 15; fold change (FC) (Staphylococcus aureus [2]): >4
CC(=O)O[C@H]1C[C@@]2(C)[C@@H](C[C@@H](O)[C@H]3[C@@]4(C)CC[C@@H](O)[C@@H](C)[C@@H]4CC[C@@]32C)/C1=C(\CCC=C(C)C)C(=O)O [FUSIDIC ACID] | – | – | – | – | – | – | – | – | – | – | Activity (Staphylococcus aureus [3]): Active; Activity (Staphylococcus aureus [4]): Active; Activity (Staphylococcus aureus [5]): 1.5 log10CFU/ml
C/C(=N\NC(=N)N)c1ccc(NC(=O)Nc2ccc(C#CC(C)(C)O)cc2)cc1 | Active | Active | Active | Active | Active | Active | Active | Active | Active | Active | Activity (Vero): Non-Toxic; viability at 24 h [16]: 100%
C/C(=N\NC(=N)N)c1ccc(NC(=O)Nc2ccc(C#CC3CC3)cc2)cc1 | – | – | – | – | – | – | – | – | – | – | MIC (Staphylococcus aureus [17]): ≥ 64 µg/mL; MIC (Clostridioides difficile): ≥ 64 µg/mL; MIC (Escherichia coli): ≥ 64 µg/mL
C/C(=N\NC(=N)N)c1ccc(NC(=O)Nc2ccc(C#CC3(N)CCCCC3)cc2)cc1 | Active | Active | Active | Active | Active | Active | Active | Active | Active | Active | viability at 24 h [18]: 100%; viability at 24 h, 64 ug/ml [19]: 100%
